Test results as given in ChEMBL document CHEMBL1124829, “Methylating agents as trypanocides” (1990).

Legend:
Format in all cases: functional
Mus musculus [1] = assay: Mean life extension in mice bearing Trypanosoma rhodesiense, after ip administration at a dose of 0.5 mmol/kg
Mus musculus [2] = assay: (§1) Mean life extension in mice bearing Trypanosoma rhodesiense, after ip administration at a dose of 0.2 mmol/kg; parameters: unit: days
Summary of the method: (§2)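 Female CD-1 mice, 6-8 weeks old, 25-35 g, infected ip with about 10^6 freshly isolated trypanosomes in PBSG. At day 3 post-infection they got a single ip dose, dissolved in 50 µL DMSO or in 0.5 mL PBSG adjusted to pH 7.4. Activity is the days of survival beyond vehicle-only controls, as the mean of 4 mice to the nearest day. Parasitemia was monitored to exclude toxic deaths.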

Mus musculus [3] = assay: Mean life extension in mice bearing Trypanosoma rhodesiense, after ip administration at 0.9 mmol/kg dose; summary of the method: as §2
Mus musculus [4] = assay: Mean life extension was determined in mice bearing Trypanosoma evansi (SN) after administration of 0.2 mmol/kg per dose
Summary of the method: (§3)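 Female CD-1 mice, 6-8 weeks old, were infected ip with about 10^6 cells in PBSG. When parasitemia reached about 10^8 cells/mL they got a single 0.2 mmol/kg dose in DMSO. The result is days survived beyond DMSO-only controls, as the mean of 4 animals to the nearest day with SE. Survival of 30 days or more was counted as cure.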

Mus musculus [5] = assay: Mean life extension was determined in mice bearing Trypanosoma brucei rhodesiense (YTAT 1.1) after administration of 0.2 mmol/kg per dose; summary of the method: as §3
Mus musculus [6] = assay: Mean life extension was determined in mice bearing Trypanosoma brucei (M110) after administration of 0.2 mmol/kg per dose; summary of the method: as §3
Mus musculus [7] = assay: Mean life extension was determined in mice bearing Trypanosoma brucei gambiense (TxTAT 1.0), after administration of 0.2 mmol/kg per dose; summary of the method: as §3
Mus musculus [8] = assay: Mean life extension was determined in mice bearing Trypanosoma evansi (SAK), after administration of 0.2 mmol/kg per dose; summary of the method: as §3
Mus musculus [9] = assay: Mean life extension was determined in mice bearing Trypanosoma equiperdum (1559), after administration of 0.2 mmol/kg per dose; summary of the method: as §3
Mus musculus [10] = assay: Mean life extension in mice bearing Trypanosoma rhodesiense, after ip administration at 0.4 mmol/kg dose
Mus musculus [11] = assay: as §1; summary of the method: as §2
Mus musculus [12] = assay: Mean life extension in mice bearing Trypanosoma rhodesiense, after ip administration at 0.5 mmol/kg dose; summary of the method: as §2

| SMILES | Mean life extension (Mus musculus [2]) | further results |
| --- | --- | --- |
| CNN.Cl.Cl | – | Mean life extension (Mus musculus [1]): 1 |
| CN(NS(=O)(=O)c1ccccc1)S(=O)(=O)c1ccccc1 | 5 | – |
| CNNC.Cl.Cl | 4 | – |
| COc1ccc(S(=O)(=O)NN(C)S(C)(=O)=O)cc1 | 4 | – |
| CCNNCC.Cl.Cl | 0 | – |
| CN(NC(=O)c1ccccc1)C(=O)c1ccccc1 | 0 | – |
| O=S(=O)(NNS(=O)(=O)c1ccccc1)c1ccccc1 | 0 | – |
| CNNCc1ccc(C(=O)NC(C)C)cc1 [PROCARBAZINE] | 5 | Mean life extension (Mus musculus [3]): >30 |
| COS(=O)(=O)OC [SULFURIC ACID DIMETHYL ESTER] | 3 | – |
| Cl.Cl.NN [HYDRAZINE DIHYDROCHLORIDE] | – | Mean life extension (Mus musculus [1]): 0 |
| COS(C)(=O)=O [METHANESULFONIC ACID METHYL ESTER] | 1 | – |
| CCOS(=O)(=O)OCC [SULFURIC ACID DIETHYL ESTER] | 0 | – |
| CN(NS(C)(=O)=O)S(C)(=O)=O | 12 | Mean life extension (Mus musculus [4]): 12; Mean life extension (Mus musculus [5]): 12; Mean life extension (Mus musculus [6]): 11; Mean life extension (Mus musculus [7]): 13; Mean life extension (Mus musculus [8]): >30; Mean life extension (Mus musculus [9]): 12 |
| CN(N=O)C(N)=O [N-METHYL-N-NITROSUREA] | 8 | Mean life extension (Mus musculus [10]): >30 |
| CN(N=O)C(=O)N[C@@H](C=O)[C@@H](O)[C@H](O)[C@H](O)CO [STREPTOZOCIN] | – | Mean life extension (Mus musculus [11]): 4 |
| CN(C)/N=N/c1[nH]cnc1C(N)=O [DACARBAZINE] | 6 | Mean life extension (Mus musculus [12]): >30 |
